# ChEMBL document CHEMBL1275434, “In vitro evaluation of CBR-2092, a novel rifamycin-quinolone hybrid antibiotic: studies of the mode of action in Staphylococcus aureus” (Antimicrob Agents Chemother, 2008)
# Calls of active or inactive are those of the source. The calls are words filed in the database; no cut-off is given here.
# What was measured:
# Staphylococcus aureus [1] = assay: Antimicrobial activity against Staphylococcus aureus CB1891 harboring […], parE P587S and parE F638V mutant genes by broth microdilution method
# [2] = test system: DNA gyrase subunit A (Staphylococcus aureus), P20831 [S84L]; assay: Activity at Staphylococcus aureus wild-type GyrA S84L mutant
# Staphylococcus aureus [3] = assay: Antimicrobial activity against Staphylococcus aureus CB1430 harboring rpoB H481Y, parE E474K and gyrA S84L mutant genes selected after 0.18 ug/ml drug exposure by broth microdilution method; format: functional
# Summary of the method: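 CLSI broth microdilution MIC in cation-adjusted Mueller-Hinton (MHII) broth with 0.002% (vol/vol) polysorbate 80. Single-step mutants were selected on agar […], purified by drug-free passage, their phenotype re-verified, and resistance loci sequenced.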
# Staphylococcus aureus [4] = assay: Inhibition of DNA synthesis in rifamycin-resistant Staphylococcus aureus CB370 harboring rpoB H481Y mutant gene assessed as decrease in [methyl-3H]thymidine incorporation at 0.5 ug/ml; format: functional, organism-based
# Summary of the method: (§1)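 Macromolecular synthesis time course in S. aureus, measuring incorporation of [methyl-3H]thymidine (DNA), [5,6-3H]uridine (RNA) or [2,3-3H]D-alanine (cell wall). At each time point, incorporation is expressed as percent of the DMSO-treated control culture. Incorporation at time zero is set to 100%.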
# Staphylococcus aureus [5] = assay: Antimicrobial activity against Staphylococcus aureus CB1333 harboring rpoB H481Y, parC S80F and parE L517F mutant genes selected after 0.8 ug/ml drug exposure by broth microdilution method; format: functional
# Staphylococcus aureus [6] = assay: Antimicrobial activity against Staphylococcus aureus CB1871 harboring rpoB H481Y mutant gene by broth microdilution method
# Staphylococcus aureus [7] = assay: Inhibition of DNA synthesis in quinolone-resistant Staphylococcus aureus CB814 harboring gyrA S84L and parC S80F mutant genes assessed as decrease in [methyl-3H]thymidine incorporation at 0.5 ug/ml; format: functional, organism-based
# Summary of the method: as §1
# Staphylococcus aureus [8] = assay: Antimicrobial activity against rifampin-sensitive Staphylococcus aureus CB190 harboring rpoB D471G mutant gene by broth microdilution method; format: functional
# Summary of the method: (§2)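 CLSI broth microdilution MIC in cation-adjusted Mueller-Hinton (MHII) broth supplemented with 0.002% (vol/vol) polysorbate 80, included to limit compound loss to plastic surfaces.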
# Staphylococcus aureus [9] = assay: Antimicrobial activity against Staphylococcus aureus CB1882 harboring rpoB R484H mutant gene, L520 deficient gyrA gene and R236 duplicated parC gene; format: functional
# Staphylococcus aureus [10] = assay: Antimicrobial activity against Staphylococcus aureus CB1882 harboring rpoB R484H mutant gene, L520 deficient gyrA gene and R236 duplicated parC gene by agar dilution method; format: functional
# Summary of the method: (§3)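 CLSI agar dilution MIC on MHII base medium against stepwise-passage isolates; passage was in MHII broth without polysorbate 80, daily at 37°C.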
# Staphylococcus aureus [11] = assay: Antimicrobial activity against Staphylococcus aureus CB1354 harboring rpoB H481Y, parC S80F, parE R455H and gyrA S84L mutant genes selected after 0.53 ug/ml drug exposure by broth microdilution method; format: functional
# Staphylococcus aureus [12] = assay: Antimicrobial activity against Staphylococcus aureus CB1954 harboring rpoB H481Y, gyrA S84L, K809 deficient gyrA, parC S80F, parC A523D mutant genes selected after CBR-2092 exposure for 7 days by agar dilution method; format: functional; settings: CB1954, 168 h
# Summary of the method: (§4)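 CLSI agar dilution MIC with cation-adjusted Mueller-Hinton (MHII) agar as the base medium.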
# Staphylococcus aureus [13] = assay: Activity at Staphylococcus aureus wild-type GyrA
# Summary of the method: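 Recombinant S. aureus gyrase (wild-type GyrA with His-tagged GyrB; 250 U per μg). SDS/proteinase K stop. Gel quantitation of linear cleavage product gave CC50, the mean of two or more assays.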
# Staphylococcus aureus [14] = assay: Antimicrobial activity against Staphylococcus aureus CB1420 harboring rpoB H481Y and gyrA G584V mutant genes selected after 0.1 ug/ml drug exposure by broth microdilution method
# Staphylococcus aureus [15] = assay: Antimicrobial activity against Staphylococcus aureus CB370 harboring rpoB H481Y mutant gene by agar dilution method; format: functional
# Summary of the method: as §4
# Staphylococcus aureus [16] = assay: Antimicrobial activity against Staphylococcus aureus CB1953 harboring rpoB H481Y, gyrA S84L, gyrA V598I, parC S80F, parC R570H mutant genes selected after CBR-2092 exposure for 7 days by agar dilution method; format: functional; settings: CB1953, 168 h
# Summary of the method: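 CLSI agar dilution MIC on MHII base medium against strains from multistep passage (up to 20–21 days) of parents with preexisting rifamycin and/or quinolone resistance.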
# Staphylococcus aureus [17] = assay: Antimicrobial activity against rifampin-sensitive Staphylococcus aureus CB190 harboring rpoB D471Y mutant gene by broth microdilution method; format: functional
# Summary of the method: as §2
# Staphylococcus aureus [18] = assay: Antimicrobial activity against Staphylococcus aureus CB1952 harboring rpoB S486L, gyrA […], gyrA E88Q, gyrA G532S, parC S80F, parC E84L mutant genes selected after CBR-2092 exposure for 21 days by broth microdilution method; format: functional; settings: CB1952, 504 h
# Summary of the method: (§5)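 CLSI broth microdilution MIC in MHII with 0.002% polysorbate 80 against strains from 20–21 days of stepwise passage of rifamycin- and/or quinolone-resistant parents; CBR-2092 passages used MHII with 0.002% polysorbate 80.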
# Staphylococcus aureus [19] = assay: Antimicrobial activity against Staphylococcus aureus CB1884 by broth microdilution method; format: functional
# Summary of the method: (§6)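 CLSI broth microdilution MIC in MHII broth with 0.002% (vol/vol) polysorbate 80. Isolates came from daily stepwise broth passage at sub-MIC drug (MHII without polysorbate 80, 10^6 CFU/ml inoculum, 20–24 h shaking at 37°C), were purified drug-free, and were sequenced at target loci.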
# Staphylococcus aureus [20] = assay: Antimicrobial activity against Staphylococcus aureus CB1522 harboring by broth microdilution method; format: functional
# Staphylococcus aureus [21] = assay: Inhibition of DNA synthesis in Staphylococcus aureus CB190 assessed as decrease in [methyl-3H]thymidine incorporation at 0.5 ug/ml; format: functional, organism-based
# Staphylococcus aureus [22] = assay: Antimicrobial activity against Staphylococcus aureus CB1883 harboring rpoB R484H mutant gene, L520 deficient gyrA gene, gyrA S84L mutant gene and R236 duplicated par C gene by broth microdilution method; format: functional
# Summary of the method: as §6
# Staphylococcus aureus [23] = assay: Antimicrobial activity against Staphylococcus aureus CB1524 harboring rpoB H481Y and gyrA G773V mutant genes selected after 0.25 ug/ml drug exposure by broth microdilution method; format: functional
# Summary of the method: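 CLSI broth microdilution in cation-adjusted Mueller-Hinton (MHII) broth supplemented with 0.002% (vol/vol) polysorbate 80 to limit compound loss to plastic. Strains are spontaneous single-step mutants isolated on agar from an rpoB H481Y parent (RN4220 background), purified through drug-free passage with the resistance phenotype re-verified as stable before testing; target loci genotyped by PCR amplification and sequencing.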
# Staphylococcus aureus [24] = assay: Antimicrobial activity against Staphylococcus aureus CB1887 harboring rpoB R484H, L520 deficient gyrA, […], R236 duplicated parC and parC H103Y mutant genes selected after ABT-719 exposure for 20 days by broth microdilution method; format: functional; settings: CB1887, 480 h
# Summary of the method: as §5
# Staphylococcus aureus [25] = assay: Antimicrobial activity against Staphylococcus aureus CB1881 harboring rpoB R484H mutant gene and L520 deficient gyrA gene by agar dilution method; format: functional
# Summary of the method: as §3
structure (smiles),measurement,setting,value
CO[C@H]1/C=C/O[C@@]2(C)Oc3c(C)c(O)c4c(O)c(c(/C=N/N5CCC(N(C)C6([C@@H]7CCN(c8c(F)cn9c(=O)c(C(=O)O)cc(C%10CC%10)c9c8C)C7)CC6)CC5)c(O)c4c3C2=O)NC(=O)/C(C)=C\C=C\[C@H](C)[C@H](O)[C@@H](C)[C@@H](O)[C@@H](C)[C@H](OC(C)=O)[C@@H]1C,MIC,Staphylococcus aureus [1],0.03 µg/mL
same,CC50,[2],> 150000 nM
same,MIC,Staphylococcus aureus [3],16 µg/mL
same,Activity,Staphylococcus aureus [4],Active
same,MIC,Staphylococcus aureus [5],16 µg/mL
same,MIC,Staphylococcus aureus [6],0.12 µg/mL
same,Activity,Staphylococcus aureus [7],Active
same,MIC,Staphylococcus aureus [8],0.25 µg/mL
same,Time,Staphylococcus aureus [9],45 min
same,MIC,Staphylococcus aureus [10],0.5 µg/mL
same,MIC,Staphylococcus aureus [11],16 µg/mL
same,MIC,Staphylococcus aureus [12],2 µg/mL
same,CC50,Staphylococcus aureus [13],1500 nM
same,MIC,Staphylococcus aureus [14],0.5 µg/mL
same,MIC,Staphylococcus aureus [15],0.03 µg/mL
same,MIC,Staphylococcus aureus [16],2 µg/mL
same,MIC,Staphylococcus aureus [17],0.25 µg/mL
same,MIC,Staphylococcus aureus [18],31 µg/mL
same,MIC,Staphylococcus aureus [19],64 µg/mL
same,MIC,Staphylococcus aureus [20],0.25 µg/mL
same,Activity,Staphylococcus aureus [21],Active
same,MIC,Staphylococcus aureus [22],8 µg/mL
same,MIC,Staphylococcus aureus [23],2 µg/mL
same,MIC,Staphylococcus aureus [24],> 250 µg/mL
same,MIC,Staphylococcus aureus [25],0.25 µg/mL
